A short description of test [1]: hit retest on RPL19A-GFP reporter strain – cell-based, S. cerevisiae, flow cytometry, cherry picks, mother/daughter gates, confirmation (AID 2270;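 active = GFP response below 50% of the DMSO control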). The following applies: 3 h, at 10 µM, stronger effect = lower value, 100 = same GFP as DMSO wells.
Test [2] is described as follows: yeast TOR pathway reporter LAP4-GFP change – cell-based, cherry picks, flow cytometry, mother/daughter gates, confirmation (AID 2271;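 active = GFP response above 150% of the DMSO control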;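 note: ratio of sample to DMSO plate mean so 100% equals DMSO level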). Conditions: S. cerevisiae LAP4-GFP strain, 3 h, at 10 µM, stronger effect = higher value, 100 means same as DMSO control. A digest of the protocol:
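Material: Alexa Fluor 633-labelled Saccharomyces cerevisiae GFP-fusion strain, single-plex | Amount: Yeast cells seeded at OD600 of 0.2 | Buffer or medium: SC growth medium | Schedule: 3 h exposure, 30 °C | Measured by: HT flow cytometry, GFP fluorescence channel | Evaluation: % GFP response vs DMSO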
(A flow cytometer gives signals particle by particle.)

Test [3] can be described thus: TOR pathway reporter MEP2-GFP, retest of hits – S. cerevisiae, flow cytometry GFP, cherry picks, confirmation (AID 2272;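 active = GFP response above 150% of the DMSO control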;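 note: ratio of well signal to plate DMSO mean so 100% equals DMSO level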). The following applies: S. cerevisiae MEP2-GFP strain, 3 h, at 10 µM, stronger effect = higher value.
Test [4] can be described thus: yeast AGP1-GFP fluorescence change, single-dose – cell-based, flow cytometry, S. cerevisiae, cherry picks, confirmation (AID 2273).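 Note: median GFP channel fluorescence over the whole cell population gate.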 Conditions: S. cerevisiae AGP1-GFP strain, 3 h, at 10 µM.
Test [5] in a line: TOR pathway CIT2 reporter hit retest – S. cerevisiae, GFP fusion, cherry picks, mother/daughter gates, confirmation (AID 2274). Conditions: S. cerevisiae CIT2-GFP strain, flow cytometry, 3 h, at 10 µM, stronger effect = higher value.
[6] abbreviates: measured here: daughter cell gate.
Where [7] appears, read: measured here: mother cell gate.
Setting [8] is: measured here: daughter cell gate response.
The mark [9] stands for this setting: measured here: mother cell gate response.

Active and inactive are the calls of the source.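 Rule for the calls, unless noted: active = GFP response above 150% of the DMSO level; inconclusive = fewer than 70 events counted for a yeast strain; inactive = the rest.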

For the compound `O=S(=O)(/N=C(/Nc1ccc(F)cc1F)c1ccc(Cl)cc1)c1ccccc1`, the GFP response vs DMSO in test [1] was 101% (inactive); in test [1] (setting [6]), 101%; in test [1] (setting [7]), 103%; in test [3], 102% (inactive). Also, the GFP response relative to DMSO is 96.5% (inactive) in test [2], 96.5% in test [2] (setting [8]) and 96.5% in test [2] (setting [9]). In addition, the GFP response, % of DMSO in test [4] is 96.9% (inactive); in test [5], 96.4% (inactive); in test [5] (setting [6]) it was 98.3%; in test [5] (setting [7]), 95.6%.
Take `Cc1ccc(CS(=O)(=O)c2ncc(Cl)c(C(=O)Nc3nnc(C)s3)n2)cc1`: the GFP response vs DMSO was 99.6% (inactive) in test [1], 99.8% in test [1] (setting [6]), 98.6% in test [1] (setting [7]) and 101% (inactive) in test [3]. Also, the results for the GFP response relative to DMSO in test [2], in test [2] (setting [8]) and in test [2] (setting [9]) were 102% (inactive), 104% and 104%, respectively. Also, the GFP response, % of DMSO in test [4] is 113% (inactive); in test [5], 103% (inactive); in test [5] (setting [6]), 99.3%; in test [5] (setting [7]), 104%.
Take `O=[N+]([O-])c1ccc(Cl)cc1Sc1ccccn1`: the GFP response vs DMSO in test [1] was 105% (inactive); in test [1] (setting [6]), 108%; in test [1] (setting [7]) it was 104%; in test [3], 112% (inactive). The GFP response relative to DMSO is 94.1% (inactive) in test [2], 96% in test [2] (setting [8]) and 91.3% in test [2] (setting [9]). Besides, the GFP response, % of DMSO in test [4] is 102% (inactive); in test [5], 111% (inactive); in test [5] (setting [6]) it was 110%; in test [5] (setting [7]), 108%.
`O=C(CCCCCN1C(=O)c2cccc3cccc(c23)C1=O)N1CCOCC1`: the GFP response vs DMSO was 102% (inactive) in test [1], 101% in test [1] (setting [6]), 102% in test [1] (setting [7]) and 99% (inactive) in test [3]. Also, the GFP response relative to DMSO in test [2] was 102% (inactive); in test [2] (setting [8]), 101%; in test [2] (setting [9]) it was 103%. Further, the GFP response, % of DMSO in test [4] was 99.8% (inactive); in test [5] it was 103% (inactive); in test [5] (setting [6]) it was 101%; in test [5] (setting [7]), 103%.
For `Oc1ccccc1/C=N/c1c(-c2ccco2)nc2ccccn12`, the GFP response vs DMSO in test [1] is 99.5% (inactive); in test [1] (setting [6]), 98.1%; in test [1] (setting [7]) it was 100%; in test [3], 100% (inactive). Further, the GFP response relative to DMSO in test [2] was 93.8% (inactive); in test [2] (setting [8]), 97.2%; in test [2] (setting [9]), 97.2%. For the same compound, the GFP response, % of DMSO was 102% (inactive) in test [4], 102% (inactive) in test [5], 99.7% in test [5] (setting [6]) and 102% in test [5] (setting [7]).
Consider `COc1ccccc1-c1nnc(NC(=O)c2ccc(S(=O)(=O)N(C)Cc3ccccc3)cc2)o1`, for which the GFP response vs DMSO is 100% (inactive) in test [1], 98.8% in test [1] (setting [6]), 100% in test [1] (setting [7]) and 104% (inactive) in test [3]. Besides, the GFP response relative to DMSO in test [2] is 95.3% (inactive); in test [2] (setting [8]), 95%; in test [2] (setting [9]), 94.6%. Besides, the GFP response, % of DMSO in test [4] was 98.9% (inactive); in test [5], 97.8% (inactive); in test [5] (setting [6]), 98.3%; in test [5] (setting [7]) it was 98%.
For `COc1cccc(/C=N/NC(=O)CCC(=O)Nc2ccc(Br)cc2)c1`, the GFP response vs DMSO in test [1] is 98.9% (inactive); in test [1] (setting [6]), 100%; in test [1] (setting [7]), 98%; in test [3], 108% (inactive). In addition, the GFP response relative to DMSO in test [2] is 90.6% (inactive); in test [2] (setting [8]), 92.9%; in test [2] (setting [9]), 90.3%. For the same compound, the GFP response, % of DMSO in test [4] is 100% (inactive); in test [5], 98.6% (inactive); in test [5] (setting [6]) it was 101%; in test [5] (setting [7]) it was 99.3%.
In the case of `O=S(=O)(/N=C(\Sc1ccc(Cl)cc1)c1ccccc1)c1ccccc1`, the GFP response vs DMSO in test [1] is 93.1% (inactive); in test [1] (setting [6]) it was 94.4%; in test [1] (setting [7]) it was 90.2%; in test [3] it was 99.3% (inactive). In addition, the GFP response relative to DMSO in test [2] is 182% (active); in test [2] (setting [8]) it was 145%; in test [2] (setting [9]) it was 178%. In addition, the GFP response, % of DMSO in test [4] was 101% (inactive); in test [5], 90.3% (inactive); in test [5] (setting [6]), 92.3%; in test [5] (setting [7]), 83.7%.
As to `Cc1cccn2c(=O)c(/C=C(\C#N)C(=O)NC3CCS(=O)(=O)C3)c(N3CCC(C(N)=O)CC3)nc12` (centres undefined), the GFP response vs DMSO was 101% (inactive) in test [1], 98.6% in test [1] (setting [6]), 102% in test [1] (setting [7]) and 99% (inactive) in test [3]. Further, the GFP response relative to DMSO was 98.2% (inactive) in test [2], 97.5% in test [2] (setting [8]) and 98.4% in test [2] (setting [9]). Besides, the GFP response, % of DMSO in test [4] is 89.7% (inactive); in test [5], 97.3% (inactive); in test [5] (setting [6]) it was 97.4%; in test [5] (setting [7]), 96.8%.

(Values after PubChem BioAssay.)
